Experimental data of several laboratories.
Target: Death-associated protein kinase 2 (DAPK2, Homo sapiens, UniProt Q9UIK4)

Compound | observed | technique | concentration | remaining binding [%]
COc1cnc(Nc2cccc(S(N)(=O)=O)c2)nc1N1CCN(c2ccccc2)CC1 | binding | competition with immobilised ligand | 1 µM | 78
Cc1noc([C@H]2C[C@@H](c3ccc(C(F)(F)F)cc3)CN(C(=O)N3CCS(=O)(=O)C3)C2)n1 | cell-free assay | competition with immobilised ligand | 1 µM | 100
C[C@@H](c1ccc(-n2cnc3c(N)ncnc32)cc1)N1CCc2nn(C)c(Cc3ccccc3)c2C1=O | binding | competition with immobilised ligand | 0.1 µM | 100
CN(c1nccc(-c2cnn3ncccc23)n1)C1CC1 | binding | – | 1 µM | 76
O=C(NCC1CCOCC1)c1n[nH]cc1NC(=O)c1c(F)cccc1F | binding | competition with immobilised ligand | 1 µM | 95
CCN1CCN(Cc2ccc(C(=O)Nc3ccc(C)c(Oc4ccc5c(c4)CC(=O)N5)c3)cc2C(F)(F)F)CC1 | binding | competition with immobilised ligand | 1 µM | 100
O=C(c1ccc(Nc2ncc(Cl)c(-c3ccc(Cl)s3)n2)cc1)N1CCC(N2CCCC2)CC1 | binding | competition with immobilised ligand | 1 µM | 29
COc1cnc(Nc2cccc(S(N)(=O)=O)c2)nc1N1CCN(c2ccccc2)C(=O)C1 | binding | competition with immobilised ligand | 1 µM | 100
Nc1ncc2c(n1)-c1c([nH]c3ccc(C#CC4CC4)cc13)CCCC2 | binding | competition with immobilised ligand | 1 µM | 100
CCS(=O)(=O)c1cc2cc(C[C@](O)(CC(C)(C)c3ccc(F)cc3C(N)=O)C(F)(F)F)[nH]c2cn1 | cell-free assay | competition with immobilised ligand | 1 µM | 90
F[C@@H]1CCN(c2nccc(-c3cnn4ncccc34)n2)C1 | binding | – | 1 µM | 100
O=C(NCCCN1CCOCC1)c1ccc(Nc2ncc(Cl)c(-c3ccc(Cl)s3)n2)cc1 | binding | competition with immobilised ligand | 1 µM | 38
C[C@@H]1CCN(c2nccc(-c3cnn4ncccc34)n2)C1 | binding | – | 1 µM | 85
Cc1cc(-n2nc(Cc3cc(F)cc(C(F)(F)F)c3)nc2C)ccc1C(N)=O | cell-free assay | competition with immobilised ligand | 1 µM | 95
COc1ccnn2ncc(-c3ccnc(N(C)C)n3)c12 | binding | – | 1 µM | 91
COc1cccc(CNC(=O)c2nc3scc(COCc4ccc(C(=O)O)cc4)c3c(=O)[nH]2)c1 | cell-free assay | competition with immobilised ligand | 1 µM | 83.1
CN(C)c1nccc(-c2cnc3ncccn23)n1 | binding | – | 1 µM | 89
C[C@H](NC(=O)c1cnc2n1[C@](C)(Cc1ccc(C#N)cc1)C(=O)N2c1cc(Cl)c(F)c(Cl)c1)C(=O)NC1(c2ccccn2)CC1 | cell-free assay | competition with immobilised ligand | 1 µM | 100
CN(C)c1ncc(F)c(-c2cnn3ncccc23)n1 | binding | – | 1 µM | 69
Cc1c(NC(=O)c2cc(C(N)=O)nc3cc(F)ccc23)c(C(F)(F)F)nn1Cc1ccc(C#N)cc1 | cell-free assay | competition with immobilised ligand | 1 µM | 99
N[C@@H]1CCN(c2nccc(-c3cnn4ncccc34)n2)C1 | binding | – | 1 µM | 100
O=C(c1ccc(Nc2ncc(Cl)c(-c3cc4ccccc4s3)n2)cc1)N1CCC(N2CCCC2)CC1 | binding | competition with immobilised ligand | 1 µM | 20
